# Measured values published in ChEMBL document CHEMBL3612021, “Structure-kinetics relationships of Capadenoson derivatives as adenosine A1 receptor agonists” (Eur J Med Chem, 2015).
# Molecular target: T1, Adenosine receptor A1 (Homo sapiens) (UniProt P30542)
# T1 sequence (whole entry): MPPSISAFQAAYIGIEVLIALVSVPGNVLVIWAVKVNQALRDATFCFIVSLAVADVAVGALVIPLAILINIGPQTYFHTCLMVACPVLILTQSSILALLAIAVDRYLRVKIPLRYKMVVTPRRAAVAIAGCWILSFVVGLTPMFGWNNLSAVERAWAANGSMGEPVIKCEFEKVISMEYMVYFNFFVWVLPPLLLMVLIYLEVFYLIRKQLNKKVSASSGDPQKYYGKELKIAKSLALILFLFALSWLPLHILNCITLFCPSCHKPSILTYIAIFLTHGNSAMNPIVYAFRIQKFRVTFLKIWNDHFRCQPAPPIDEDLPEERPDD
# Experiment: Displacement of [3H]DPCPX from human adenosine A1 receptor expressed in CHO cell membranes at 1 uM by competition association assay
row,Structure (SMILES),inhibition [%]
1,CCNCCN1CCN(C(=O)CCc2cccc(CSc3nc(N)c(C#N)c(-c4ccc(NC(C)=O)cc4)n3)n2)CC1,< 80
2,COc1ccc(-c2c(C#N)c(N)nc(SCc3csc(-c4cccc(F)c4)n3)c2C#N)cc1,> 80
3,N#Cc1c(N)nc(SCc2csc(-c3ccc(Cl)cc3)n2)nc1-c1ccc(OCCO)cc1,> 80
4,N#Cc1c(N)nc(SCc2coc(-c3ccc(F)cc3)n2)c(C#N)c1-c1ccc(O)cc1,> 80
5,COc1ccc(-c2c(C#N)c(N)nc(SCc3coc(-c4ccc(Cl)cc4)n3)c2C#N)cc1,> 80
6,N#Cc1c(N)nc(SCc2ccccc2[N+](=O)[O-])nc1-c1ccc2c(c1)OCO2,> 80
7,COc1ccc(-c2c(C#N)c(N)nc(SCc3csc(-c4ccc(C)cc4)n3)c2C#N)cc1,> 80
8,CC(=O)Nc1ccc(-c2nc(SCc3cccc(CCC(=O)N4CCN(CCN(C(C)C)C(C)C)CC4)n3)nc(N)c2C#N)cc1,< 80
9,N#Cc1c(NCC(c2ccccc2)c2ccccc2)nc(SCc2csc(-c3ccc(Cl)cc3)n2)nc1-c1ccc2c(c1)OCO2,< 80
10,CC(=O)Nc1ccc(-c2nc(SCc3cccc(CCC(=O)N4CCN(CCN5CCCC5)CC4)n3)nc(N)c2C#N)cc1,< 80
11,N#Cc1c(N)nc(SCc2csc(-c3ccccc3Cl)n2)c(C#N)c1-c1ccc(O)cc1,> 80
12,N#Cc1c(N)nc(SCc2csc(-c3cccc(F)c3)n2)c(C#N)c1-c1ccc(O)cc1,> 80
13,N#Cc1c(N)nc(SCc2csc(-c3ccc(Cl)cc3)n2)nc1-c1ccc(OC(F)(F)F)cc1,> 80
14,N#Cc1c(-c2ccc3c(c2)OCO3)cc(SCc2csc(-c3ccc(Cl)cc3)n2)nc1NC1CC1,> 80
15,N#Cc1c(N)nc(SCc2csc(N3CCOCC3)n2)nc1-c1ccc2c(c1)OCO2,> 80
16,N#Cc1c(N)nc(SCc2csc(-c3ccc(Cl)c(Cl)c3)n2)c(C#N)c1-c1ccc(O)cc1,> 80
17,Cc1ccc(-c2nc(SCc3csc(-c4ccc(Cl)cc4)n3)nc(N)c2C#N)cc1,< 80
18,N#Cc1c(N)nc(SCc2coc(-c3cccc(F)c3)n2)nc1-c1ccc2c(c1)OCO2,> 80
19,COc1ccc(-c2c(C#N)c(N)nc(SCc3coc(-c4ccc(F)cc4)n3)c2C#N)cc1,> 80
20,N#Cc1c(N)nc(SCc2csc(-c3ccc(Cl)cc3)n2)nc1-c1ccccc1,> 80
21,N#Cc1c(N)nc(SCc2ccccc2[N+](=O)[O-])nc1-c1ccccc1,> 80
22,N#Cc1c(N)nc(SCc2csc(-c3ccc([N+](=O)[O-])cc3)n2)nc1-c1ccc2c(c1)OCO2,> 80
23,N#Cc1c(NC2CCCC2)nc(SCc2csc(-c3ccc(Cl)cc3)n2)nc1-c1ccc2c(c1)OCO2,< 80
24,N#Cc1c(N)nc(SCc2csc(-c3ccc4c(c3)OCO4)n2)nc1-c1ccc2c(c1)OCO2,> 80
25,CN(C)CCNc1nc(SCc2csc(-c3ccc(Cl)cc3)n2)nc(-c2ccc3c(c2)OCO3)c1C#N,< 80
26,N#Cc1c(N)nc(SCc2csc(-c3cccc(F)c3)n2)nc1-c1ccc2c(c1)OCO2,> 80

row,Structure (SMILES),inhibition [%]
1,N#Cc1c(N)nc(SCc2csc(-c3cccc(Cl)c3)n2)nc1-c1ccc2c(c1)OCO2,> 80
2,N#Cc1c(N)nc(SCc2cscn2)nc1-c1ccc2c(c1)OCO2,> 80
3,N#Cc1c(N)nc(SCc2coc(-c3ccc(F)cc3)n2)nc1-c1ccc2c(c1)OCO2,> 80
4,N#Cc1c(N)nc(SCc2csc(-c3ccc(F)cc3)n2)nc1-c1ccc2c(c1)OCO2,> 80
5,Cc1ccc(-c2nc(CSc3nc(N)c(C#N)c(-c4ccc5c(c4)OCO5)n3)cs2)cc1,> 80
6,CC(=O)Nc1ccc(-c2nc(SCc3csc(-c4ccc(Cl)cc4)n3)nc(N)c2C#N)cc1,> 80
7,CCNc1nc(SCc2csc(-c3ccc(Cl)cc3)n2)cc(-c2ccc3c(c2)OCO3)c1C#N,> 80
8,C#CCNc1nc(SCc2csc(-c3ccc(Cl)cc3)n2)cc(-c2ccc3c(c2)OCO3)c1C#N,> 80
9,N#Cc1c(N)nc(SCc2csc(-c3ccccc3)n2)c(C#N)c1-c1ccc(O)cc1,> 80
10,N#Cc1c(N)nc(SCc2csc(-c3cccc(Cl)c3)n2)c(C#N)c1-c1ccc(O)cc1,> 80
11,N#Cc1c(NC2CCCCC2)nc(SCc2csc(-c3ccc(Cl)cc3)n2)nc1-c1ccc2c(c1)OCO2,< 80
12,N#Cc1c(NCCCCc2ccccc2)nc(SCc2csc(-c3ccc(Cl)cc3)n2)nc1-c1ccc2c(c1)OCO2,< 80
13,N#Cc1c(N)nc(SCc2csc(-c3ccc(C(F)(F)F)cc3)n2)nc1-c1ccc2c(c1)OCO2,> 80
14,N#Cc1c(N)nc(SCc2csc(-c3ccc(Cl)c(Cl)c3)n2)nc1-c1ccc2c(c1)OCO2,> 80
15,N#Cc1c(N)nc(SCc2coc(-c3ccc(Cl)cc3)n2)nc1-c1ccc2c(c1)OCO2,> 80
16,N#Cc1c(N)nc(SCc2csc(-c3ccc(Br)cc3)n2)nc1-c1ccc2c(c1)OCO2,> 80
17,CC(=O)Nc1ccc(-c2nc(SCc3cccc(CCC(=O)N4CCN(CCCCN5CCC(C)CC5)CC4)n3)nc(N)c2C#N)cc1,< 80
18,CCOc1ccc(-c2nc(SCc3csc(-c4ccc(Cl)cc4)n3)nc(N)c2C#N)cc1,< 80
19,N#Cc1c(N)nc(SCc2csc(-c3ccc(F)cc3)n2)c(C#N)c1-c1ccc(O)cc1,> 80
20,CC(C)CCNc1nc(SCc2csc(-c3ccc(Cl)cc3)n2)nc(-c2ccc3c(c2)OCO3)c1C#N,< 80
21,N#Cc1c(N)nc(SCc2csc(C3CCCCC3)n2)nc1-c1ccc2c(c1)OCO2,> 80
22,N#Cc1c(N)nc(SCc2csc(-c3ccc(I)cc3)n2)nc1-c1ccc2c(c1)OCO2,> 80
23,N#Cc1c(N)nc(SCc2csc(-c3ccc(Cl)cc3)n2)nc1-c1ccc(O)cc1,> 80
24,N#Cc1c(NCCc2ccccc2)nc(SCc2csc(-c3ccc(Cl)cc3)n2)nc1-c1ccc2c(c1)OCO2,< 80
25,N#Cc1c(NCCCc2ccccc2)nc(SCc2csc(-c3ccc(Cl)cc3)n2)nc1-c1ccc2c(c1)OCO2,< 80
26,COc1ccc(-c2nc(SCc3csc(-c4ccc(Cl)cc4)n3)nc(N)c2C#N)cc1,< 80

row,Structure (SMILES),inhibition [%]
1,COc1ccc(-c2nc(CSc3nc(N)c(C#N)c(-c4ccc5c(c4)OCO5)n3)cs2)cc1,> 80
2,N#Cc1c(N)nc(SCc2nc(-c3ccc(Cl)cc3)sc2Cl)c(C#N)c1-c1ccc2c(c1)OCO2,> 80
3,N#Cc1c(N)nc(SCc2csc(-c3ccccc3Cl)n2)nc1-c1ccc2c(c1)OCO2,> 80
4,CNc1nc(SCc2csc(-c3ccc(Cl)cc3)n2)cc(-c2ccc3c(c2)OCO3)c1C#N,> 80
5,CC(C)(C)Nc1nc(SCc2csc(-c3ccc(Cl)cc3)n2)nc(-c2ccc3c(c2)OCO3)c1C#N,< 80
6,COc1ccc(-c2nc(CSc3nc(N)c(C#N)c(-c4ccc(O)cc4)c3C#N)cs2)cc1,> 80
7,N#Cc1c(N)nc(SCc2csc(-c3ccc(Br)cc3)n2)c(C#N)c1-c1ccc(O)cc1,> 80
8,CC(C)Nc1nc(SCc2csc(-c3ccc(Cl)cc3)n2)nc(-c2ccc3c(c2)OCO3)c1C#N,< 80
9,CC(=O)Nc1ccc(-c2nc(SCc3cccc(CCC(=O)N4CCN(C)CC4)n3)nc(N)c2C#N)cc1,< 80
10,N#Cc1c(N)nc(SCc2nc(-c3ccc(Cl)cc3)sc2Br)c(C#N)c1-c1ccc2c(c1)OCO2,> 80
11,N#Cc1c(N)nc(SCc2csc(-c3ccccc3F)n2)nc1-c1ccc2c(c1)OCO2,> 80
12,N#Cc1c(NCc2ccccc2)nc(SCc2csc(-c3ccc(Cl)cc3)n2)nc1-c1ccc2c(c1)OCO2,< 80
13,CN(C)c1ccc(-c2nc(SCc3csc(-c4ccc(Cl)cc4)n3)nc(N)c2C#N)cc1,> 80
14,COc1ccc(-c2c(C#N)c(N)nc(SCc3csc(-c4ccccc4F)n3)c2C#N)cc1,> 80
15,Cc1ccc(-c2nc(CSc3nc(N)c(C#N)c(-c4ccc(O)cc4)c3C#N)cs2)cc1,> 80
16,N#Cc1c(N)nc(SCc2csc(N3CCOCC3)n2)c(C#N)c1-c1ccc(O)cc1,> 80
17,CCC(CC)Nc1nc(SCc2csc(-c3ccc(Cl)cc3)n2)nc(-c2ccc3c(c2)OCO3)c1C#N,< 80
18,CCCCNc1nc(SCc2csc(-c3ccc(Cl)cc3)n2)nc(-c2ccc3c(c2)OCO3)c1C#N,< 80
19,N#Cc1c(N)nc(SCc2coc(-c3cccc(F)c3)n2)c(C#N)c1-c1ccc(O)cc1,> 80
20,N#Cc1c(N)nc(SCc2csc(-c3ccccc3)n2)nc1-c1ccc2c(c1)OCO2,> 80
21,N#Cc1c(N)nc(SCc2csc(-c3ccccc3F)n2)c(C#N)c1-c1ccc(O)cc1,> 80
22,CC(=O)Nc1ccc(-c2nc(SCc3cccc(CCC(=O)N(C)CCN(C)C)n3)nc(N)c2C#N)cc1,< 80
23,COc1ccc(-c2nc(SCc3coc(-c4cccc(F)c4)n3)nc(N)c2C#N)cc1,< 80
24,N#Cc1c(N)nc(SCc2coc(-c3ccc(Cl)cc3)n2)c(C#N)c1-c1ccc(O)cc1,> 80

# Molecular target: T1, Adenosine receptor A1 (Homo sapiens)
# Experiment: Displacement of [3H]DPCPX from human adenosine A1 receptor expressed in CHO cell membranes assessed as kinetic rate index by measuring ratio of binding at earlier and later time points by competition association assay
# Method in brief: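 Dual-point competition association assay with [3H]DPCPX on CHO membranes stably expressing hA1. Specific binding is read at two time points in the presence of the test ligand. KRI is the ratio of binding at the earlier to the later time point (n = 2; both values reported).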
row,Structure (SMILES),Ratio
1,COc1ccc(-c2c(C#N)c(N)nc(SCc3csc(-c4ccc(C)cc4)n3)c2C#N)cc1,1.25
2,COc1ccc(-c2nc(CSc3nc(N)c(C#N)c(-c4ccc(OC)cc4)c3C#N)cs2)cc1,1.22
